Screening results deposited in PubChem BioAssay by several laboratories.
Rows were chosen to be rich in hits. Some 0.9% of all compounds tested hit in one or more screens of this group.
MT1-MMP act inh: blocks activation of human MT1-MMP; HT1080 RFP-PRO-GFP cells, GFP/RFP ratio fluorescence, overnight; percent of plate control window, DMSO zero; GFP/RFP ratio change, % at 20 µM; actives 0.061% (n = 360,000);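 active = GFP/RFP ratio change of at least 30% with cell ATP level not reduced by more than half and red fluorescence within 50% of control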
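Assay system – RFP-PRO-GFP reporter HT1080 cells · Compound dosing – single dose of 20 µM compound, 1% DMSO final · Incubation – overnight compound exposure at 37 °C · Measure – GFP/RFP fluorescence ratio · Benchmarks – DMSO wells and RFP-L50D-GFP cells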
PolyA inh: yeast polyadenylation inhibition; S. cerevisiae SKY197-pL101 polyadenylation reporter, beta-gal luminescence; efflux-impaired pdr1/pdr3 knockout yeast; score 100 = 6 SD above DMSO; activity score, % at 12 µM; actives 0.02% (n = 300,000);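 active = lowest replicate activity score at least 50, where 100 means six control SD above control mean; inconclusive = lowest score under 50 but half or more replicates reach 50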;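 note: yeast exposed to compound for 9 h at 30 °C; higher score means more reporter readthrough which indicates perturbed polyadenylation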
SKN-1 block: inhibitors of C. elegans SKN-1 | actives 0.49% (n = 360,000) | inhibition, % at 21.8 µM | C. elegans VP596 Pgst-4::GFP/RFP ratio, acrylamide-induced, 24 h;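 active = interference check ratio from 0.5 to 1.5 plus GFP to RFP signal ratio inhibition reaching or exceeding a fixed threshold, cut at about 30% in these data, passing the limit was not always enough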
DDE Tn6 FP inh: disrupts Tn6 cyclic peptide binding to fibrin D-Dimer-E complex; P02675; Fibrin DD(E) TRITC-Tn6 fluorescence polarization displacement; inhibition, % at 8.3 µM; actives 0.21% (n = 370,000);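 active = inhibition above a per-campaign cutoff: mean of compounds within control limits plus 3 SD, cut at about 15% in these data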;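 note: 0% = median of all compound wells on the plate and 100% = blocking peptide control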
DDE Tn7 FP inh: inhibitors of Tn7 peptide binding to human fibrin DD(E); P02675; FP displacement of FITC-Tn7 peptide from fibrin DD(E); 0% = median of compound wells per plate; inhibition, % at 8.3 µM; actives 0.13% (n = 370,000); AID 720508;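 active = inhibition above the mean of compounds falling within the control limits plus 3 SD of them, cut at about 14% in these data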;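 note: 0% = plate median of compound wells and 100% = 10 µM Aha-Tn7 peptide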
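Measure: % inhibition scaled between sample-field median and high-control FP; Test system: human fibrin DD(E); Quantity: 2 µM final DD(E) protein; Doses: one dose, 8.3 µM nominal; Schedule: compound with protein 10 min, then 3 h after probe, room temperature; Detection: fluorescence polarization; Medium: Tris buffer with calcium and detergent, pH 7.8.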
DAGLB inh: blocks human DAGLB lipase activity; HEK293T DAGLB membrane lysate, EnzChek fluorogenic substrate; actives 0.059% (n = 340,000); AID 504411; inhibition, % at 5.17 µM; Q8NCG7; in the data active = inhibition above about 34%;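 note: 0% = enzyme with vehicle and 100% = wells lacking enzyme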
Target sequence (Q8NCG7 whole entry, looked up): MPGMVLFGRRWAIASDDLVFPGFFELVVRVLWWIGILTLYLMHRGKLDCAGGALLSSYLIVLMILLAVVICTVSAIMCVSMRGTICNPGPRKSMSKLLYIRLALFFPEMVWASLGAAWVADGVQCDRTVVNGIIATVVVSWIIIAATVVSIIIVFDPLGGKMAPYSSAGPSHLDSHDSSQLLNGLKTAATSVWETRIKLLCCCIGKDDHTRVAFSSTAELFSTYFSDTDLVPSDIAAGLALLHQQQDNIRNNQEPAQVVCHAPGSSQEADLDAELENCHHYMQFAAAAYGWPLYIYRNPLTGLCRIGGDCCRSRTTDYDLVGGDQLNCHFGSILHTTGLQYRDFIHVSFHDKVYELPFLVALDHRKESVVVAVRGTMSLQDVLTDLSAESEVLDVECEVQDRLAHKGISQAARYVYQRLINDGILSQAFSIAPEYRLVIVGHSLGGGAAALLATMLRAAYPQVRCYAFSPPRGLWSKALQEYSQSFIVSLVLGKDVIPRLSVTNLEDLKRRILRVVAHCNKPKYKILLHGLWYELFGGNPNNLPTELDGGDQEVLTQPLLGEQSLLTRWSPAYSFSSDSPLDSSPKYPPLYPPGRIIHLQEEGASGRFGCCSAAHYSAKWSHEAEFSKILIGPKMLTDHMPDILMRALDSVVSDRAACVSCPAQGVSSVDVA
Active calls of the source: *; ! = repeats disagree.

`Cc1cc2ccccc2n1CCNC(=O)c1ccc(S(=O)(=O)N2CCOCC2)cc1` gave MT1-MMP act inh 80.8, PolyA inh 6.2, SKN-1 block 47.3*, DDE Tn6 FP inh 6.4, DDE Tn7 FP inh -11.9 and DAGLB inh 8.7.
`CCOC(=O)C1=C(Nc2ccccc2)CC(C)(O)C(C(=O)OCC)C1c1ccc(Cl)cc1` (centres undefined) gave MT1-MMP act inh -1.8, SKN-1 block 44.2*!, DDE Tn6 FP inh -1.3, DDE Tn7 FP inh -7.2 and DAGLB inh -3.7.
For Cc1nn(-c2ccccc2)c2sc(C(=O)N3CCN(Cc4ccccc4)CC3)cc12 the results were DDE Tn6 FP inh -4.3 and DDE Tn7 FP inh -0.3.
For O=C1NC(=O)C2(N1)C(=O)c1cccc3cccc2c13 (centres undefined) the results were MT1-MMP act inh -83.0, SKN-1 block 0.8, DDE Tn6 FP inh 39.0*, DDE Tn7 FP inh 3.9 and DAGLB inh -19.5.
For CN(CC(=O)Nc1ccc(F)cc1)C(=O)COC(=O)c1ccc(=O)n(Cc2ccccc2)n1 the results were MT1-MMP act inh -2.4, SKN-1 block 11.9, DDE Tn6 FP inh 14.8, DDE Tn7 FP inh 56.4* and DAGLB inh 0.9.
`Nc1[nH]c2cc(C(F)(F)F)ccc2c1C(=O)NCc1ccc(F)cc1` gave DDE Tn6 FP inh 5.2 and DDE Tn7 FP inh -5.9.
Screening Cc1ccc(C)c(NC(=O)c2cc(-c3ccc(Cl)cc3)nc3ccccc23)c1 returned DDE Tn6 FP inh 3.0 and DDE Tn7 FP inh 0.7.
For N=c1c2c(-c3ccccc3)c(-c3ccccc3)n(CCc3ccccc3)c2ncn1CCO the results were DDE Tn6 FP inh -3.9 and DDE Tn7 FP inh 2.6.
`CC(C)=CCC/C(C)=C/C[C@]12C[C@H](C(=O)O)N(C(=O)OC(C)(C)C)[C@@H]1N(C(=O)OC(C)(C)C)c1ccccc12` gave DDE Tn6 FP inh -6.8 and DDE Tn7 FP inh 3.7.
`Cc1cc(Br)ccc1OCCCN1CCC(C(O)(c2ccccc2)c2ccccc2)CC1` gave DDE Tn6 FP inh 6.0 and DDE Tn7 FP inh 6.1.
`CCN(c1ccccc1)S(=O)(=O)c1cccc(C(=O)N(C)CCOc2ccccc2)c1` gave MT1-MMP act inh 3.1, PolyA inh 8.7, SKN-1 block 0.4, DDE Tn6 FP inh -1.7, DDE Tn7 FP inh 2.7 and DAGLB inh -0.6.
Cc1ccc(Cn2c(C)c3cnn(CC(=O)NC4CCCC4)c(=O)c3c2C)cc1 was read as MT1-MMP act inh -3.4, PolyA inh 25.6, SKN-1 block -4.3, DDE Tn6 FP inh -2.7, DDE Tn7 FP inh -5.4 and DAGLB inh 2.0.
Cc1ccc(NC(=O)NCc2cccnc2)cc1 was read as MT1-MMP act inh 1.4, PolyA inh -2.0, SKN-1 block 1.1, DDE Tn6 FP inh -5.6, DDE Tn7 FP inh 10.1 and DAGLB inh 3.0.
For COc1cc2nc(C3CC3)n(NC(=O)c3ccc(F)cc3)c(=O)c2cc1OC the results were MT1-MMP act inh -2.0, PolyA inh -5.9, SKN-1 block 1.1, DDE Tn6 FP inh 4.6, DDE Tn7 FP inh -1.7 and DAGLB inh 0.5.
Screening CCOc1ccccc1CNc1ccc(O)cc1 returned MT1-MMP act inh 17.5, PolyA inh -23.3, SKN-1 block 42.1*, DDE Tn6 FP inh 2.6, DDE Tn7 FP inh 3.7 and DAGLB inh 5.9.
For Cn1c(CNc2ccccc2F)nc2ccccc21 the results were DDE Tn6 FP inh -0.1 and DDE Tn7 FP inh 2.9.
Screening Clc1ccc(-c2nnc(-c3ccccc3)c(N3CCSCC3)n2)cc1 returned MT1-MMP act inh -6.4, PolyA inh 3.1, SKN-1 block 38.2*, DDE Tn6 FP inh -6.4, DDE Tn7 FP inh 7.7 and DAGLB inh -9.5.
COCC(=O)Nc1ccc(Br)cc1C was read as MT1-MMP act inh -0.1, PolyA inh -11.2, SKN-1 block -5.9, DDE Tn6 FP inh 5.3, DDE Tn7 FP inh 4.3 and DAGLB inh -2.4.
`CC1=NN(Cc2ccccc2)C(=O)/C1=C\c1ccc(N(C)C)cc1` gave MT1-MMP act inh 6.1, PolyA inh -7.6, SKN-1 block 34.0*, DDE Tn6 FP inh -15.3, DDE Tn7 FP inh 2.3 and DAGLB inh 29.6.
`CSc1ccccc1NC(=O)c1cccs1` gave MT1-MMP act inh 1.2, PolyA inh 12.5, SKN-1 block -15.4, DDE Tn6 FP inh -2.9, DDE Tn7 FP inh 4.8 and DAGLB inh -5.9.
Screening CC1Cc2cc(/C=C3/SC(=S)NC3=O)ccc2O1 (centres undefined) returned MT1-MMP act inh -2.5, PolyA inh -46.4, SKN-1 block -25.7, DDE Tn6 FP inh 5.3, DDE Tn7 FP inh -3.0 and DAGLB inh 13.4.
For O=C(NCc1ccncc1)c1ccc(-c2ccc(F)c(F)c2)c2ccoc12 the results were MT1-MMP act inh 10.1, SKN-1 block 62.1*, DDE Tn6 FP inh -7.3 and DDE Tn7 FP inh -1.2.
For COc1ccc(-c2cc(C(=O)Nc3c(C)nn(Cc4ccccc4)c3C)no2)cc1 the results were MT1-MMP act inh 9.8, PolyA inh -22.5, SKN-1 block 36.2*, DDE Tn6 FP inh 1.4, DDE Tn7 FP inh -0.9 and DAGLB inh 1.3.
O=S(=O)(c1ccc(Cl)cc1)n1ccc(-c2cccc(OCc3c(F)cccc3Cl)c2)n1 was read as MT1-MMP act inh -2.5, PolyA inh -4.3, SKN-1 block 4.5, DDE Tn6 FP inh 1.5, DDE Tn7 FP inh 0.0 and DAGLB inh -12.6.
For Oc1cccc(/C=C/c2ccc3cccc(O)c3n2)c1 the results were MT1-MMP act inh 3.4, PolyA inh -5.2, SKN-1 block 45.9*, DDE Tn6 FP inh -15.3, DDE Tn7 FP inh 7.7 and DAGLB inh 2.4.
For Cn1c(=O)c(NCCO)c2c3c(cccc31)C(=O)c1ccccc1-2 the results were MT1-MMP act inh -186.0, PolyA inh -4.4, SKN-1 block -5.2, DDE Tn6 FP inh 37.2*, DDE Tn7 FP inh -8.1 and DAGLB inh -165.8.
Brc1ccc(-c2cn3ccccc3n2)s1 was read as MT1-MMP act inh 0.1, PolyA inh -48.4, SKN-1 block 83.8*, DDE Tn6 FP inh 10.3, DDE Tn7 FP inh -2.8 and DAGLB inh -3.1.
`Cc1cccc(-c2nc(-c3ccncc3)no2)c1` gave MT1-MMP act inh -0.3, PolyA inh -31.2, SKN-1 block 31.3, DDE Tn6 FP inh 10.1, DDE Tn7 FP inh 4.4 and DAGLB inh -6.2.
For C(=C1c2ccccc2-c2ccccc21)c1ccncc1 the results were MT1-MMP act inh 0.8, SKN-1 block 40.1*, DDE Tn6 FP inh 5.4, DDE Tn7 FP inh 0.5 and DAGLB inh -6.0.
`O=C(O)c1cccc(COc2ccc3c(c2)CCC3)c1` gave MT1-MMP act inh -0.4, PolyA inh 14.2, SKN-1 block -10.0, DDE Tn6 FP inh 1.5, DDE Tn7 FP inh -1.2 and DAGLB inh 5.2.
